In general, IC50 refers to the concentration that inhibits the measured activity by half.

The target in test [1] is Matrix metalloproteinase-9 (Homo sapiens, UniProt P14780). The test can be described thus: Inhibition of recombinant human MMP9 catalytic domain (Phe107 to Pro449 residues) expressed in Escherichia coli cells using Mca-Pro-Leu-Gly-Leu-Dpa-Ala-Arg-NH2/TQ3-GABA-Pro-Cha-Abu-Smc-His-Ala-Dab(6'-TAMRA)-Ala-Lys-NH2 as fluorogenic substrate preincubated for 15 mins followed by substrate addition measured after 2 to 4 hrs by fluorometric assay. The method, boiled down: (§1)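 Commercial catalytic domain in Tris·HCl 50 mM pH 7.5, NaCl 150 mM, CaCl₂ 1 mM, ZnCl₂ 1 µM, 0.05% Brij-35, 1% DMSO. Inhibitor was tested at six concentrations (1 nM–100 µM), diluted from 10 mM DMSO stocks, and pre-incubated with enzyme for 15 min at room temperature. OmniMMP substrate (2.5 µM final) or OmniMMP RED substrate (1 µM final) was then added and incubated 2–4 h at 37°C. Fluorescence read at ex 340/em 405 or ex 545/em 572. Percent inhibition calculated versus no-inhibitor wells. Run in triplicate; IC50 given as mean ± SEM of ≥2 independent experiments.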

A further test deals with Collagenase 3 (Homo sapiens, UniProt P45452). The test can be described thus: Inhibition of recombinant human MMP13 catalytic domain (Tyr104 to Asn274 residues) expressed in Escherichia coli cells using Mca-Pro-Leu-Gly-Leu-Dpa-Ala-Arg-NH2/TQ3-GABA-Pro-Cha-Abu-Smc-His-Ala-Dab(6'-TAMRA)-Ala-Lys-NH2 as fluorogenic substrate preincubated for 15 mins followed by substrate addition measured after 2 to 4 hrs by fluorometric assay.

The target in another test is Neutrophil collagenase (Homo sapiens, UniProt P22894). Nature of the test: Inhibition of recombinant human MMP8 catalytic domain (Phe99 to Gln269 residues) expressed in Escherichia coli cells using Mca-Pro-Leu-Gly-Leu-Dpa-Ala-Arg-NH2/TQ3-GABA-Pro-Cha-Abu-Smc-His-Ala-Dab(6'-TAMRA)-Ala-Lys-NH2 as fluorogenic substrate preincubated for 15 mins followed by substrate addition measured after 2 to 4 hrs by fluorometric assay. The method, boiled down:
as §1

Test [2] has as its target 72 kDa type IV collagenase (Homo sapiens, UniProt P08253). Nature of the test: Inhibition of recombinant human MMP2 catalytic domain (Tyr110 to Asp452 residues) expressed in yeast cells using Mca-Pro-Leu-Gly-Leu-Dpa-Ala-Arg-NH2/TQ3-GABA-Pro-Cha-Abu-Smc-His-Ala-Dab(6'-TAMRA)-Ala-Lys-NH2 as fluorogenic substrate preincubated for 15 mins followed by substrate addition measured after 2 to 4 hrs by fluorometric analysis. Type of test: biochemical. In a few lines:
as §1

Neutrophil collagenase, sequence (P22894 whole entry, the tested form may be a part): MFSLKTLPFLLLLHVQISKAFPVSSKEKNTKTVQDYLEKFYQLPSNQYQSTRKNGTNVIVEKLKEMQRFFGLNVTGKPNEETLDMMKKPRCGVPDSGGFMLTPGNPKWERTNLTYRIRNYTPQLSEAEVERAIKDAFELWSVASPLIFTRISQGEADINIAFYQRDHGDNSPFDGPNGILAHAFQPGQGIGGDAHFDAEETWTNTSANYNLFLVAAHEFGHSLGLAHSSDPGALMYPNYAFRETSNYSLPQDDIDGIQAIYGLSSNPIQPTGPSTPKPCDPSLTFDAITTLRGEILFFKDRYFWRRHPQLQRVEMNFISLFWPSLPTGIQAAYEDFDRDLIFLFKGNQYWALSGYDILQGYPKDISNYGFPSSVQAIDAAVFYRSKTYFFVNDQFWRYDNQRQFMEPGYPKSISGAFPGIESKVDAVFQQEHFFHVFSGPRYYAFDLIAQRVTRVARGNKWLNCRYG
Matrix metalloproteinase-9, sequence (P14780 whole entry, the tested form may be a part): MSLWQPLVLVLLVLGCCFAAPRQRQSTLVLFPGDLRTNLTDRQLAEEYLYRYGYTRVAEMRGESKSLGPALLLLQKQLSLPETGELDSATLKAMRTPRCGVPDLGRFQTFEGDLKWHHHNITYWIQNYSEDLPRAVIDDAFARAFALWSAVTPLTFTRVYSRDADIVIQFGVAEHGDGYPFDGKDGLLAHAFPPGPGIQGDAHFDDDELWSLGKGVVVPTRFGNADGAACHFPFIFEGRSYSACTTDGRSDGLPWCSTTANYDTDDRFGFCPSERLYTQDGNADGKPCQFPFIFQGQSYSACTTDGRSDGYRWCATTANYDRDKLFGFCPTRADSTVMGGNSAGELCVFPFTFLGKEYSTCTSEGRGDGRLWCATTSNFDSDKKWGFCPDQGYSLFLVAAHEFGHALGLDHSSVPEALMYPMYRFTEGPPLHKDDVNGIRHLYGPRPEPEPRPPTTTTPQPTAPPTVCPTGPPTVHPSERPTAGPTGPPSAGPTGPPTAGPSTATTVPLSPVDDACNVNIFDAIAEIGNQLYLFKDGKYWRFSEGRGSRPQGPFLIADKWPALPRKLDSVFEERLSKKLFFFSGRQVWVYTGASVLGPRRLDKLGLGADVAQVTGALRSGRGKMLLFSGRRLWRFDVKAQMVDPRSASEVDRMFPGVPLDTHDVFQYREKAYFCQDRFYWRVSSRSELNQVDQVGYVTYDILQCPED
72 kDa type IV collagenase, sequence (P08253 whole entry, the tested form may be a part): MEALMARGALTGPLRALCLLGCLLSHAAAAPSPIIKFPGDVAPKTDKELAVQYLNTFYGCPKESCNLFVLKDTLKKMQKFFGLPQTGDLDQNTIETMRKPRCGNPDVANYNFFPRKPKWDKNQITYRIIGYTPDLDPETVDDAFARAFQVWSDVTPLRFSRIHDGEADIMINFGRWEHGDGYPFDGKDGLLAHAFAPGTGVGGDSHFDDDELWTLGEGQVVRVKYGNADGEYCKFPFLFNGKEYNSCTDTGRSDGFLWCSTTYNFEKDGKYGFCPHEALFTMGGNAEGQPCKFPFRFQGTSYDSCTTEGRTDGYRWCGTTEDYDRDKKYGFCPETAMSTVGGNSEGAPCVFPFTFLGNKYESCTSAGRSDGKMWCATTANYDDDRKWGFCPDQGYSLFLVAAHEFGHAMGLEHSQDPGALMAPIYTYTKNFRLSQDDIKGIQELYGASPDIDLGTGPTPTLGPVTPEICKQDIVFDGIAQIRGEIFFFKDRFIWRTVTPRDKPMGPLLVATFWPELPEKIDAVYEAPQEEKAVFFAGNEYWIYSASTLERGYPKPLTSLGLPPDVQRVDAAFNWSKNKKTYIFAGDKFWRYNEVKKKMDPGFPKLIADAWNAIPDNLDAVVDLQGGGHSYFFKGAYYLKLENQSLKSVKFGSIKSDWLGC

In the case of `O=C(Nc1nc2ccc(Cl)cc2s1)c1ccc([N+](=O)[O-])cc1`, the half-maximal inhibitory concentration (IC50) is more than 100 µM in test [1], 20 µM at Collagenase 3, more than 100 µM at Neutrophil collagenase and more than 100 µM in test [2].

Regarding `Cc1ccc2oc(-c3ccc(NC(=O)c4ccc([N+](=O)[O-])cc4)cc3)nc2c1`, the half-maximal inhibitory concentration (IC50) in test [1] stood at 20 µM; at Collagenase 3 it was 11 µM; at Neutrophil collagenase, 14.7 µM; in test [2], 15.9 µM.

With `O=C(Nc1nc2ccccc2s1)c1ccc([N+](=O)[O-])cc1`, the IC50 (in test [1]; at Collagenase 3; on Neutrophil collagenase; in test [2]) was more than 100 µM throughout.

With `Cc1ccc2oc(-c3ccc([N+](=O)[O-])cc3)nc2c1`, the IC50 in test [1] is 14.9 µM; at Collagenase 3 it was 8.8 µM; on Neutrophil collagenase, 16.4 µM; in test [2], 9.7 µM.
